According to ChEMBL document CHEMBL4049428, “Exploring Derivatives of Quinazoline Alkaloid l-Vasicine as Cap Groups in the Design and Biological Mechanistic Evaluation of Novel Antitumor Histone Deacetylase Inhibitors” (J Med Chem, 2017):
Activity calls are given as the source filed them. The rule behind the calls is not given here.

Legend:
[1] = organism: Homo sapiens; test: Inhibition of HDAC in human HeLa nuclear extract up to 2 uM using Boc-Lys(Ac)-AMC as substrate measured after 30 mins by fluorometric analysis
[2] = system: THP-1; test: Cytotoxicity against human THP1 cells assessed as growth inhibition at 10 uM after 48 hrs by MTT assay; type: functional; details: THP-1, 48 h, read-out: GI
Summary of the method: (§1)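 MTT assay, 48 h exposure; adherent lines seeded 12 h and suspension lines 4 h before compound. Media: RPMI-1640/10% FCS (THP-1, HL-60, Colo-205, Caco-2, A549), DMEM/10% FCS (A549, MIAPaCa-2, MCF-7). MTT 4 h, formazan dissolved in DMSO, absorbance 570 nm. Mean ± S.D of three experiments in triplicate; SAHA 5 µM reference.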

[3] = system: HL-60; test: Cytotoxicity against human HL60 cells assessed as growth inhibition at 10 uM after 48 hrs by MTT assay; type: functional; details: HL-60, 48 h, read-out: GI; summary of the method: as §1
[4] = system: MOLT-4; test: Cytotoxicity against human MOLT4 cells assessed as growth inhibition at 10 uM after 48 hrs by MTT assay; type: functional; details: MOLT-4, 48 h, read-out: GI
[5] = system: COLO 205; test: Cytotoxicity against human COLO205 cells assessed as growth inhibition at 10 uM after 48 hrs by MTT assay; type: functional; details: COLO 205, 48 h, read-out: GI; summary of the method: as §1
[6] = system: Caco-2; test: Cytotoxicity against human Caco2 cells assessed as growth inhibition at 10 uM after 48 hrs by MTT assay; type: functional; details: Caco-2, 48 h, read-out: GI; summary of the method: as §1
[7] = system: MIA PaCa-2; test: Cytotoxicity against human MIAPaCa2 cells assessed as growth inhibition at 10 uM after 48 hrs by MTT assay; type: functional; details: MIA PaCa-2, 48 h, read-out: GI; summary of the method: as §1
[8] = system: PC-3; test: Cytotoxicity against human PC3 cells assessed as growth inhibition at 10 uM after 48 hrs by MTT assay; type: functional; details: PC-3, 48 h, read-out: GI
[9] = system: A549; test: Cytotoxicity against human A549 cells assessed as growth inhibition at 10 uM after 48 hrs by MTT assay; type: functional; details: A549, 48 h, read-out: GI; summary of the method: as §1
[10] = system: MCF7; test: Cytotoxicity against human MCF7 cells assessed as growth inhibition at 10 uM after 48 hrs by MTT assay; type: functional; details: MCF7, 48 h, read-out: GI; summary of the method: as §1
[11] = system: MIA PaCa-2; test: Cytotoxicity against human MIAPaCa2 cells assessed as growth inhibition after 48 hrs by MTT assay; type: functional, cell-based; details: MIA PaCa-2, 48 h; summary of the method: as §1
[12] = system: P388; test: Antitumor activity against mouse P388 cells implanted in CDF1 mouse assessed as increase in median survival time at 50 mg/kg, ip administered for 9 consecutive days; type: functional
Summary of the method: (§2)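 P388 leukemia cells were harvested from 6–7-day-old ascites grown in the peritoneum of female DBA/2 mice. Female CDF1 mice (18–23 g) received 5×10^5 cells i.p. on day 0. Next day they were randomized into groups of 7 and dosed i.p. daily for 9 consecutive days; controls got 0.2 ml normal saline. Mortality was followed to day 18, with median survival time and %T/C calculated.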

[13] = system: HL-60; test: Induction of mitochondrial membrane potential loss in human HL60 cells at 1 uM measured after 48 hrs by Rh123 dye-based flow cytometric analysis (reference value: 5.6%); type: functional
Summary of the method: (§3)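 Cells seeded in 6-well plates 2-4 h, then 48 h with compound; Rh-123 1 µM added for the final half hour; cells centrifuged, washed twice in PBS, resuspended in PBS, and Ψm loss quantified by flow cytometry as percentage of cells.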

[14] = system: HL-60; test: Induction of mitochondrial membrane potential loss in human HL60 cells assessed as intact mitochondrial membrane potential at 1 uM measured after 48 hrs by Rh123 dye-based flow cytometric analysis (reference value: 91.3%); type: functional; summary of the method: as §3
[15] = system: MOLT-4; test: Induction of mitochondrial membrane potential loss in human MOLT4 cells at 1 uM measured after 48 hrs by Rh123 dye-based flow cytometric analysis (reference value: 9.6%); type: functional; summary of the method: as §3
[16] = system: MOLT-4; test: Induction of mitochondrial membrane potential loss in human MOLT4 cells assessed as intact mitochondrial membrane potential at 1 uM measured after 48 hrs by Rh123 dye-based flow cytometric analysis (reference value: 90.4%); type: functional; summary of the method: as §3
[17] = system: P388; test: Antitumor activity against mouse P388 cells implanted in CDF1 mouse assessed as increase in median survival time at 20 mg/kg, ip administered for 9 consecutive days; type: functional, organism-based; summary of the method: as §2

O=C(CCCCCCC(=O)N[C@H]1CCN(Cc2ccccc2)C1)NO
inhibition [1]: inactive

O=C(CCCC(=O)Nc1ccccc1CN1CC[C@H](O)C1)NO
inhibition [1]: Active
inhibition of growth at 10 µM [2]: 3%
inhibition of growth at 10 µM [3]: 3%
inhibition of growth at 10 µM [4]: 27%
inhibition of growth at 10 µM [5]: 26%
inhibition of growth at 10 µM [6]: 1%
inhibition of growth at 10 µM [7]: 4%
inhibition of growth at 10 µM [8]: 2%
inhibition of growth at 10 µM [9]: 5%
inhibition of growth at 10 µM [10]: 5%

O=C(CCCCCCCC(=O)N[C@@H]1CCN(Cc2ccccc2)C1)NO
inhibition [1]: inactive

O=C(CCCCCCCC(=O)Nc1ccccc1CN1CC[C@H](O)C1)NO
inhibition [1]: Active
inhibition of growth at 10 µM [2]: 17%
inhibition of growth at 10 µM [3]: 6%
inhibition of growth at 10 µM [4]: 30%
inhibition of growth at 10 µM [5]: 7%
inhibition of growth at 10 µM [6]: 5%
inhibition of growth at 10 µM [7]: 2%
inhibition of growth at 10 µM [8]: 12%
inhibition of growth at 10 µM [9]: 5%
inhibition of growth at 10 µM [10]: 3%

O=C(CCCCC(=O)Nc1ccccc1CN1CC[C@H](O)C1)NO
inhibition [1]: Active
inhibition of growth at 10 µM [2]: 37%
inhibition of growth at 10 µM [3]: 29%
inhibition of growth at 10 µM [4]: 38%
inhibition of growth at 10 µM [5]: 22%
inhibition of growth at 10 µM [6]: 31%
inhibition of growth at 10 µM [7]: 12%
inhibition of growth at 10 µM [8]: 15%
inhibition of growth at 10 µM [9]: 19%
inhibition of growth at 10 µM [10]: 26%

O=C(CCCCCCC(=O)N[C@@H]1CCN(Cc2ccccc2)C1)NO
inhibition [1]: inactive

O=C(CCCCC(=O)N[C@H]1CCN(Cc2ccccc2)C1)NO
inhibition [1]: inactive

O=C(CCCC(=O)N[C@@H]1CCN(Cc2ccccc2)C1)NO
inhibition [1]: inactive

O=C(CCCCCCCC(=O)N[C@H]1CCN(Cc2ccccc2)C1)NO
inhibition [1]: inactive

O=C(CCCC(=O)N[C@H]1CCN(Cc2ccccc2)C1)NO
inhibition [1]: inactive

O=C(CCCCCCC(=O)Nc1ccccc1)NO [VORINOSTAT]
IC50 [11]: 2200 nM
Activity [12]: Active
Activity [13]: 12.9%
Activity [14]: 75.6%
Activity [15]: 28.4%
Activity [16]: 71.6%

O=c1[nH]cc(F)c(=O)[nH]1
Activity [17]: Active

O=C(CCCCC(=O)N[C@@H]1CCN(Cc2ccccc2)C1)NO
inhibition [1]: inactive
